According to ChEMBL document CHEMBL4033733, “Enterovirus inhibitory activity of C-8-tert-butyl substituted 4-aryl-6,7,8,9-tetrahydrobenzo[4,5]thieno[3,2-e][1,2,4]triazolo[4,3-a]pyrimidin-5(4H)-ones” (Bioorg Med Chem Lett, 2017):
pEC50: −log10 of the molar value.

What was measured:
Liver [1] = assay: Stability in human liver microsomes assessed as compound remaining by mass spectrometry; format: ADME, microsome
How it was run: (§1)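 Phase I metabolic stability in human or rat liver microsomes, with buspirone as reference. Parent compound remaining was quantified by quantitative mass spectrometry and expressed as a percentage.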

Liver [2] = assay: Stability in rat liver microsomes assessed as compound remaining by mass spectrometry; format: ADME, microsome; how it was run: as §1
[3] = Selectivity index, ratio of CC50 for human HeLa cells to EC50 for human coxsackievirus B3 infected in human HeLa cells; format: toxicity, cell-based; conditions: read-out: Ratio CC50/EC50
How it was run: (§2)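 Cytopathic-effect reduction assay in HeLa cells infected with coxsackievirus B1, B3 or poliovirus 3, with pleconaril as reference. EC50 is the concentration that improves viability of infected HeLa cells by 50%. CC50 is the concentration that reduces viability of uninfected HeLa cells by 50%. SI is CC50/EC50.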

[4] = Antiviral activity against human rhinovirus 71 infected in human H1HeLa cells assessed as reduction in virus-induced cytopathicity incubated for 3 days by MTT assay; format: functional, cell-based, Human rhinovirus A71; conditions: Rhinovirus A, H1-HeLa, 72 h
How it was run: (§3)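 H1 HeLa cells infected with rhinovirus (14, 21 or 71); EC50 is the concentration restoring 50% viability of the infected cells. Pleconaril served as reference.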

Poliovirus 3 = assay: Antiviral activity against human poliovirus 3 infected in human HeLa cells assessed as reduction in virus-induced cytopathicity incubated for 3 days by MTT assay; format: functional, cell-based; conditions: Enterovirus C, 72 h; how it was run: as §2
[5] = Cytotoxicity in human HeLa cells assessed as reduction in cell viability incubated for 3 days by MTT assay; format: cell-based
How it was run: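 Uninfected HeLa cells; CC50 is the concentration lowering cell viability by 50%.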

[6] = Cytotoxicity in human H1HeLa cells assessed as reduction in cell viability incubated for 3 days by MTT assay; format: cell-based, H1-HeLa
How it was run: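 Uninfected H1 HeLa cells; CC50 is the concentration lowering cell viability by 50%.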

[7] = Selectivity index, ratio of CC50 for human HeLa cells to EC50 for human poliovirus 3 infected in human HeLa cells; format: toxicity, cell-based; conditions: read-out: Ratio CC50/EC50; how it was run: as §2
rhinovirus B14 = assay: Antiviral activity against human rhinovirus 14 infected in human H1HeLa cells assessed as reduction in virus-induced cytopathicity incubated for 3 days by MTT assay; format: functional, cell-based; conditions: Rhinovirus B, H1-HeLa, 72 h; how it was run: as §3
Coxsackievirus B1 = assay: Antiviral activity against human coxsackievirus B1 infected in human HeLa cells assessed as reduction in virus-induced cytopathicity incubated for 3 days by MTT assay; format: functional, cell-based; conditions: Enterovirus B, 72 h
How it was run: (§4)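 HeLa cells infected with enterovirus (coxsackievirus B1 or B3); protection from virus-induced cytopathic effect measured. EC50 is the concentration restoring 50% viability of the infected cells. Pleconaril served as reference.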

[8] = Selectivity index, ratio of CC50 for human HeLa cells to EC50 for human coxsackievirus B1 infected in human HeLa cells; format: toxicity, cell-based; conditions: read-out: Ratio CC50/EC50; how it was run: as §2
Coxsackievirus B3 = assay: Antiviral activity against human coxsackievirus B3 infected in human HeLa cells assessed as reduction in virus-induced cytopathicity incubated for 3 days by MTT assay; format: functional, cell-based; conditions: Enterovirus B, 72 h; how it was run: as §4
rhinovirus A21 = assay: Antiviral activity against human rhinovirus 21 infected in human H1HeLa cells assessed as reduction in virus-induced cytopathicity incubated for 3 days by MTT assay; format: functional, cell-based; conditions: Rhinovirus A, H1-HeLa, 72 h; how it was run: as §3

SMILES	Stability (Liver [1])	Stability (Liver [2])	selectivity ratio [3]	pEC50 [4]	pEC50 (Poliovirus 3)	CC50 at 72 h [5]	CC50 at 72 h [6]	selectivity ratio [7]	pEC50 (rhinovirus B14)	pEC50 (Coxsackievirus B1)	selectivity ratio [8]	pEC50 (Coxsackievirus B3)	pEC50 (rhinovirus A21)
CC(C)(C)C1CCc2c(sc3c2c(=O)n(-c2ccccc2)c2nncn32)C1 (stereo unspecified)	63.2%	51.5%	> 11.5	5.80	5.71	> 100 µM	9.6 µM	> 51.2	5.77	5.05	> 11.2	5.06	5.60
CC(C)(C)C1CCc2c(sc3c2c(=O)n(-c2cccc(Cl)c2)c2nncn32)C1 (stereo unspecified)				5.42	5.02	38.3 µM	15 µM		5.68	4.75		< 4.42	< 4.82
CC(C)(C)C1CCc2c(sc3c2c(=O)n(-c2ccc(Br)cc2)c2nncn32)C1 (stereo unspecified)				5.64	4.90	30.5 µM	11 µM		5.70	< 4.52		< 4.52	< 4.96
CC1(C)CCc2c(sc3c2c(=O)n(-c2ccccc2)c2nncn32)C1				< 4.12	< 4.26	54.8 µM	76.5 µM		< 4.12	< 4.26		< 4.26	< 4.12
Cc1nnc2n(-c3ccccc3)c(=O)c3c4c(sc3n12)CC(C(C)(C)C)CC4 (stereo unspecified)				5.34	< 4.35	45.1 µM	35.9 µM		5.37	< 4.35		< 4.35	< 4.44
CC(C)(C)C1CCc2c(sc3c2c(=O)n(-c2ccccc2)c2nnc(S)n32)C1 (stereo unspecified)				5.04	< 4.35	45.1 µM	40.1 µM		5.00	< 4.35		< 4.35	4.71
CC(C)(C)C1CCc2c(sc3c2c(=O)n(-c2ccc(C(F)(F)F)cc2)c2nncn32)C1 (stereo unspecified)				< 4.50	< 4.45	35.5 µM	31.4 µM		< 4.50	< 4.45		< 4.45	< 4.50
Cc1ccccc1-n1c(=O)c2c3c(sc2n2cnnc12)CC(C(C)(C)C)CC3 (stereo unspecified)				5.00	5.46	39.1 µM	35.4 µM		5.06	5.01		5.04	< 4.45
CC1CCCc2sc3c(c21)c(=O)n(-c1ccccc1)c1nncn31 (stereo unspecified)				< 4.00	< 4.00	> 100 µM	> 100 µM		< 4.00	< 4.00		< 4.00	< 4.00
CC(C)(C)C1CCc2c(sc3c2c(=O)n(-c2ccccc2)c2nnc(-c4ccccc4)n32)C1 (stereo unspecified)				< 5.06	< 4.50	31.9 µM	8.7 µM		< 5.06	< 4.50		< 4.50	< 5.06
CC(C)(C)C1CCc2c(sc3c2c(=O)n(-c2ccccc2Cl)c2nncn32)C1 (stereo unspecified)				5.41	5.74	26.3 µM	20.7 µM		5.60	4.71		4.79	4.83
CC(C)(C)C1CCc2c(sc3c2c(=O)n(-c2cccc(Br)c2)c2nncn32)C1 (stereo unspecified)				4.80	4.88	32.9 µM	26.3 µM		5.46	4.81		< 4.48	4.70
CCCC1CCc2c(sc3c2c(=O)n(-c2ccccc2)c2nncn32)C1 (stereo unspecified)				4.85	4.70	41 µM	31.7 µM		4.74	< 4.39		< 4.39	< 4.50
Cc1ccc(-c2ccc(-n3c(=O)c4c5c(sc4n4cnnc34)CC(C(C)(C)C)CC5)cc2)cc1 (stereo unspecified)				< 4.77	4.33	> 100 µM	16.9 µM		< 4.77	4.26		4.33	< 4.77
CC(C)(C)C1CCc2c(sc3c2c(=O)n(-c2ccc(Cl)cc2)c2nncn32)C1 (stereo unspecified)				5.42	5.08	36.5 µM	18.8 µM		5.43	< 4.44		< 4.44	< 4.73
O=c1c2c3c(sc2n2cnnc2n1-c1ccccc1)CCCC3				< 4.00	< 4.00	> 100 µM	> 100 µM		< 4.00	< 4.00		< 4.00	< 4.00
COc1ccc(-n2c(=O)c3c4c(sc3n3cnnc23)CC(C(C)(C)C)CC4)cc1 (stereo unspecified)				5.74	5.44	39.1 µM	21.9 µM		5.72	< 4.41		< 4.41	5.59
O=c1c2c3c(sc2n2cnnc2n1-c1ccccc1)CC(c1ccccc1)CC3 (stereo unspecified)				< 4.56	< 4.56	27.5 µM	27.6 µM		4.71	< 4.56		< 4.56	< 4.56
CC1CCc2c(sc3c2c(=O)n(-c2ccccc2)c2nncn32)C1 (stereo unspecified)				< 4.16	< 4.10	79 µM	69 µM		4.79	< 4.10		< 4.10	< 4.16
CC(C)(C)C1CCc2c(sc3c2c(=O)n(-c2ccccc2)c2nnc(N)n32)C1 (stereo unspecified)				4.89	< 4.34	45.9 µM	35.4 µM		5.09	< 4.34		< 4.34	< 4.45
Cc1ccc(-n2c(=O)c3c4c(sc3n3cnnc23)CC(C(C)(C)C)CC4)cc1 (stereo unspecified)				5.74	5.71	32.8 µM	11.1 µM		5.74	4.84		4.89	5.62
CC1(C)Cc2c(sc3c2c(=O)n(-c2ccccc2)c2nncn32)C(C)(C)C1				< 5.02	< 5.04	9.09 µM	9.6 µM		< 5.02	< 5.04		< 5.04	< 5.02
O=C1CC2(CCCC2)CC(=O)N1CCCCN1CCN(c2ncccn2)CC1 [BUSPIRONE]	3.52%	0.119%											
Cc1cc(CCCOc2c(C)cc(-c3noc(C(F)(F)F)n3)cc2C)on1 [PLECONARIL]				7.89	6.29	42.8 µM	53.5 µM		6.51	6.89		< 4.37	7.08
